A selection: hits, their analogues and other compounds. The true share with any hit is near 1.2%.
PfGluPho inh: PfG6PD (Plasmodium falciparum) enzyme inhibition; PfGluPho enzyme, NADPH resazurin-diaphorase fluorescence; inhibition, % at 20 µM; 350,000 tested, 0.78% active; AID 504690;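 active = inhibition reaching at least a set limit at 20 µM in the primary screen, cut at about 59% in these data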
TbHK1 inh: T. brucei hexokinase 1 inhibition | recombinant TbHK1, G6PDH-coupled NADH A340 | inhibition, % at 10 µM | 220,000 tested, 0.11% active | AID 1430;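 active = inhibition of 50% or more in the single-dose primary screen; inactive = inhibition below 50%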
Diaph inh CS: diaphorase inhibition or chemical oxidation counter-screen. diaphorase resazurin-to-resorufin fluorescence, NADH, 16 min; bacterial (C. kluyveri) enzyme, not human. 190,000 tested, 0.69% active. inhibition, % at 20 µM. AID 1217;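 active = primary screen inhibition at 20 µM above a set limit, cut at about 50% in these data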
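material = Clostridium kluyveri diaphorase enzyme | amount = 0.14 U/mL diaphorase, enzyme working solution | schedule = incubation 16 min, room temperature | detection = fluorescence of resorufin formed from resazurin, Ex 544/Em 590 nm | benchmarks = positive control minus NADH, DMSO neutral control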
HKDC1 inh: inhibitors of human hexokinase HKDC1; 340,000 tested, 0.16% active; inhibition, % at 20 µM; recombinant HKDC1, G6PDH/diaphorase resazurin coupled fluorescence; Q2TB90;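 active = inhibition above about 35% when tested at 20 µM, limit read from the data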
Target sequence (Q2TB90 whole entry, looked up): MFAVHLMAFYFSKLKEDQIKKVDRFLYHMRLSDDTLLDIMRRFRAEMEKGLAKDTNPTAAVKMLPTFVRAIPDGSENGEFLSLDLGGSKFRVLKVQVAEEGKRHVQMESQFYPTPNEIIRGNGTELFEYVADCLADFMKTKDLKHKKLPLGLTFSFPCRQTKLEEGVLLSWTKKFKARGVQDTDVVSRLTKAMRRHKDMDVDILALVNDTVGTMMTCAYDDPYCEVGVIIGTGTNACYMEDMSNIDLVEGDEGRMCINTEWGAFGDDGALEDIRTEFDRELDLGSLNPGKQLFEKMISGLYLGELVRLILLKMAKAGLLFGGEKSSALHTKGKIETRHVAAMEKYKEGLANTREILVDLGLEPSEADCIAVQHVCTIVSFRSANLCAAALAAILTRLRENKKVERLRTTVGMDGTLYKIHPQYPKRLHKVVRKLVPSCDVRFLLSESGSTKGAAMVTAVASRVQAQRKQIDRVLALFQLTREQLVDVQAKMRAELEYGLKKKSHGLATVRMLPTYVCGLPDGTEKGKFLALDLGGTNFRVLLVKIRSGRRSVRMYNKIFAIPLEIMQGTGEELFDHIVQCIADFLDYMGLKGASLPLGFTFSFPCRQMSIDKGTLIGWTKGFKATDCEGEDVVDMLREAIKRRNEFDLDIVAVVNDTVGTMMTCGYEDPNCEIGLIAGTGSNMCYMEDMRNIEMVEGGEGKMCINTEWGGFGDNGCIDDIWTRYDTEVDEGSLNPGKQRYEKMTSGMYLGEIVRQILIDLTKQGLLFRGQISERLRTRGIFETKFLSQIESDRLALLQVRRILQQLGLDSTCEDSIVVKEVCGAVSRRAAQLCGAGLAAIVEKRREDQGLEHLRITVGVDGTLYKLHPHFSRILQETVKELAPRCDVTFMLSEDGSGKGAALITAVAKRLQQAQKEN
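Assay system: recombinant HKDC1 hexokinase; detection: coupled resazurin fluorescence, excitation 525 nm, emission 613 nm; benchmarks: DMSO-plus-enzyme-mix negative control, buffer-substituted positive control; compound dosing: single 20 µM dose; schedule: 90 min at room temperature in dark; also added: glucose plus 1 mM ATP as hexokinase substrates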
G6PDH counter: counter-screen for G6PDH assay hits: L. mesenteroides G6PDH inhibition | inhibition, % at 5 µM | 200,000 tested, 0.12% active | AID 1020 | Purified L. mesenteroides G6PDH, diaphorase/resazurin coupled fluorescence, 45 min; in the data active = inhibition above about 50%
A number is an active result; n = inactive; x = not tested or not shown.

SMILES	PfGluPho inh	TbHK1 inh	Diaph inh CS	HKDC1 inh	G6PDH counter
COc1ccc(/C=N/NC(=O)c2c(-c3ccccc3)noc2C)cc1	n	n	n	n	n
COCCN(CC(=O)Nc1cccc(C)c1C)C(=O)/C=C/c1ccc2c(c1)OCCO2	n	x	x	x	x
Cc1ccc(S(=O)(=O)N(C)c2ccc(OCC(=O)Nc3cc(C(=O)O)ccc3Cl)cc2)cc1	n	x	x	n	x
O=S(=O)(c1ccc2nc(-c3ccco3)c(-c3ccco3)nc2c1)N1CCOCC1	n	n	67	n	n
O=C(Cc1ccccc1)N/N=C/c1ccc2cccc(O)c2n1	n	n	n	n	56
COc1cc(CNc2ccc(O)cc2)cc(Br)c1OCc1ccccc1	n	n	n	n	n
CC(=O)Nc1ccc(NC(=O)CC2Nc3cccc4cccc(c34)NC2=O)cc1 (stereo not drawn)	n	n	77	n	n
CC1CCCN(S(=O)(=O)c2cc3c4c(c2)CCN4C(=O)CC3)C1 (stereo not drawn)	n	x	x	n	x
Cc1ccc2cccc(OC(=O)/C=C\c3ccccc3)c2n1	n	n	n	n	51
CCCC1NC(=O)c2cccnc2-n2c1nc1ccc(Br)cc1c2=O (stereo not drawn)	n	x	x	x	x
CCOc1ccc(C(=O)NC(=S)N(Cc2ccccc2)Cc2ccccc2)cc1	n	n	n	n	n
COc1ccc(-c2cc3nc(-c4ccccc4)cc(N4CCC(O)CC4)n3n2)cc1	n	n	50	n	n
Cc1ccc(S(=O)(=O)Nc2ccc(O)c3ncccc23)cc1	n	n	57	n	50
COc1cc(CNc2ccc3[nH]c(=O)[nH]c3c2)ccc1OCC(=O)NC(C)(C)C	n	n	69.2	n	n
COc1cccc(-c2nc(=S)c3c(o2)CCCC3)c1	n	n	n	n	n
C#CCOCCOCCOCCNc1nc(N2CCN(C(=O)C(Cc3ccc(O)cc3)n3cc(C(N)C(C)CC)nn3)CC2)nc(N2CCN(C(=O)C(Cc3ccc(O)cc3)n3cc(C(N)C(C)CC)nn3)CC2)n1 (stereo not drawn)	n	n	n	n	n
COc1cc(C2CC(=O)N3CN(c4ccccc4C)CSC3=C2C#N)cc(OC)c1OC (stereo not drawn)	x	n	58.8	x	n
O=C1Nc2ccccc2/C1=C\C(=O)c1ccccc1	n	x	x	n	x
CC1=C(CC(=O)c2ccccc2)C(=O)c2ccccc2C1=O	n	n	n	n	56
CCOC(=O)NC1(Nc2cccc(Cl)c2)Oc2ccccc2O1	n	n	55.1	n	n
COc1ccc(OC)c(C2CC(=O)N3CN(c4cccc(Cl)c4C)CSC3=C2C#N)c1 (stereo not drawn)	83.0	n	52.2	n	n
CCC(=O)Nc1ccc(C(=O)NNC(=O)CCCCC(=O)NNC(=O)c2ccc(NC(=O)CC)cc2)cc1	n	x	x	x	x
COc1ccccc1CN1CC(C(=O)N2CCC(OC)CC2)CCC1=O (stereo not drawn)	n	x	x	n	x
O=C(COC(=O)c1cc(S(=O)(=O)N2CCc3ccccc3C2)ccc1Cl)NCc1ccco1	n	n	51.8	n	n
Cc1cc(C(=O)NC(C)Cc2ccccc2)cc(C)c1[N+](=O)[O-] (stereo not drawn)	n	n	69	n	n
SMILES	PfGluPho inh	TbHK1 inh	Diaph inh CS	HKDC1 inh	G6PDH counter
C/C(=N\NC(=O)c1cc(C)oc1C)c1ccc2ccccc2c1	n	x	x	n	x
O=C1C(Cl)=C(NCCN2CCCCC2)C(=O)c2ccccc21	n	n	n	n	51.0
Cc1ccc(-c2csc(NC(=O)c3ccc(-c4ccccc4)cc3)n2)o1	59.5	n	n	n	n
COc1cc(/C=C2\CCC(C)C3=C(c4cc(OC)c(OC)c(OC)c4)C(C#N)=C(N)OC32)cc(OC)c1OC (stereo not drawn)	n	x	x	n	x
O=C(NCc1ccccc1)c1sc(=S)n2c1[nH]c(=O)c1ccccc12	n	n	73	n	n
O=C1C(=O)c2ccc(-c3ccccc3)cc2-c2ccccc21	n	n	n	n	54
CCOC(=O)c1c(-c2cc(OC)c(OC)c(OC)c2)csc1NC(=O)c1ccccc1	n	x	x	x	x
Oc1ccc(/C=N/Nc2cc(N3CCOCC3)nc(N3CCOCC3)n2)cc1	n	n	x	n	x
Cc1ccc(OCCNC(=O)c2ccc(NC(=O)CC3SC(N4CCCC4)=NC3=O)cc2)cc1 (stereo not drawn)	n	x	x	n	x
Nn1cc(-c2ccccc2)nc1SCC(=O)N1CCN(S(=O)(=O)c2ccc(Cl)cc2)CC1	n	n	54.4	n	n
CCCC(C)c1nnc(NC(=O)CCS(=O)(=O)c2ccccc2)s1 (stereo not drawn)	75	x	x	n	x
Cc1ccc(Nc2nnns2)cc1	60	n	n	n	n
CC(=O)c1ccc(NC(=O)CC2Nc3cccc4cccc(c34)NC2=O)cc1 (stereo not drawn)	n	n	84	n	n
CN1C(=O)c2ccc(Oc3ccccc3)cc2C1=O	n	x	x	n	x
Cc1ccc(S(=O)(=O)Nc2ccsc2C#N)cc1	n	x	x	n	x
CCOC(=O)c1c(C)oc2c1c(C=NCCC(=O)O)c(O)c1ccccc12	n	n	71.0	n	51.9
Oc1ccc(/C=N/Nc2nc(N3CCCC3)nc(N3CCCC3)n2)cc1O	n	n	71.6	n	n
CCNC1=C(Cl)C(=O)c2ccccc2C1=O	n	n	n	n	n
C[C@@H]1CN([C@@H](C)CO)S(=O)(=O)c2ccc(Br)cc2O[C@@H]1CN(C)Cc1cccnc1	n	x	x	x	x
CN(CC(=O)N/N=C/c1ccc(F)cc1)S(=O)(=O)c1ccccc1	n	x	x	x	x
COCCn1c(C)cc(/C=C(\C#N)C(=O)OC(C)C(=O)Nc2ccc(NC(C)=O)cc2)c1C (stereo not drawn)	n	x	x	n	x
CN(C)c1cccc2c(C=C(C#N)C#N)ccc(N(C)C)c12	n	n	62	n	n
COc1ccc(NC(=S)Nc2cccc3cnccc23)cc1	n	n	56.1	n	n
CCOC(=O)c1c(NC(=O)C2C3CCC(O3)C2C(=O)O)sc(C)c1-c1ccc(C)cc1 (stereo not drawn)	n	n	52	n	n
Fc1ccccc1CNc1nc(-c2cccnc2)nc2ccccc12	n	x	x	n	x
O=c1sc2ccccc2n1COc1ccccc1	n	n	70	n	n
CC(C)(C)c1cc(CN(CCO)CCO)cc(C(C)(C)C)c1O	n	n	70	n	n
CC(C)(C)C1=CC(=O)C(=O)C(C(C)(C)C)=C1	111.3	n	72.7	n	n
COC(=O)CCC(=O)OC1(C)C(=O)C2=CN(CCN3CCOCC3)C(c3ccc(OC)cc3)=CC2=C(Br)C1=O (stereo not drawn)	x	n	x	x	x
C#CCOCCOCCOCCNc1nc(N2CCOCC2)nc(N2CCN(C(=O)[C@H](Cc3ccc(O)cc3)n3cc([C@@H](N)C(C)CC)nn3)CC2)n1 (stereo partly drawn)	n	n	79	n	n

Screening data: PubChem BioAssay, several laboratories
